# GPR7 antagonist: human neuropeptides B/W receptor 1 antagonism; AID 1861; 290,000 tested, 1.1% active; inhibition, % at 4.4 µM; GPR7-expressing cells, fluorescence antagonist assay; in the data active = inhibition above about 16%, passing the limit was not always enough;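 note: cells stimulated with the agonist NPW; 0% = agonist with vehicle and 100% = vehicle without agonist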
# Target sequence (P48145 whole entry, looked up): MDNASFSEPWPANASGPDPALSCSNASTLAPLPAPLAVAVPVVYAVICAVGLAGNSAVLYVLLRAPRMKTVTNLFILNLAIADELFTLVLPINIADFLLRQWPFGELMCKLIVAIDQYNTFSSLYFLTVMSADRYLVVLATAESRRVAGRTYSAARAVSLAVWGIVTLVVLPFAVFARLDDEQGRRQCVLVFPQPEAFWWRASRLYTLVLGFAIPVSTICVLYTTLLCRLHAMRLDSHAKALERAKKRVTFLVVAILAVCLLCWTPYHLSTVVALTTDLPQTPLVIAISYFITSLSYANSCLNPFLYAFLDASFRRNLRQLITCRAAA
# CHO parental Ca: counter-screen for OX1R antagonists: effect in parental CHO cells; parental CHO-K1, ATP-induced calcium, Fluo-8 fluorescence; 330,000 tested, 0.63% active; inhibition, % at 5.6 µM;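 active = inhibition above that plate's mean sample inhibition plus 3 SD, cut at about 26% in these data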;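 note: 0% = ATP-challenged DMSO wells and 100% = DMSO wells without ATP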
#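 Material – parental CHO cells · Reagent – ATP stimulus · Compound – single nominal dose of 5.6 µM per compound · Detection – Fluo-8 fluorescence · Read-out basis – percent inhibition of calcium signal · Controls – ATP-challenged DMSO wells low, unchallenged DMSO wells high · Repeats – no replicates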
# GalR3 antagonist: antagonists of human GalR3; O60755; HEK293 GalR3-CNG cAMP membrane potential fluorescence; galR3 body fused to GalR1 C-terminus; inhibition, % at 3 µM; 360,000 tested, 0.44% active; AID 651719;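 active = inhibition above the screen-wide average plus 3 SD, cut at about 13% in these data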;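 note: forskolin and galanin both at EC90 stimulate the cells; cAMP rise reported by CNG channel membrane potential dye signal; 0% = forskolin plus galanin with DMSO and 100% = forskolin alone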
# Target sequence (O60755 1-299 limits assumed): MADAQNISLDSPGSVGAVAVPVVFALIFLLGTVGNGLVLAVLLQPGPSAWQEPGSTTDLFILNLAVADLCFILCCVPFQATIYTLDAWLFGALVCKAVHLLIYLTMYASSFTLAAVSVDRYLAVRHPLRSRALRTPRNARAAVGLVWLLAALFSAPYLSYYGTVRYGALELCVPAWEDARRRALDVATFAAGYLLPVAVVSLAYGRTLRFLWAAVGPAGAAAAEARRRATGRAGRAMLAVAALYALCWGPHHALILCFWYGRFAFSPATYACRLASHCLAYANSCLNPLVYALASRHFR
# OX1R antag-1: human HCRTR1 antagonism | O43613 | CHO/OX1R cells, Fluo-8 calcium fluorescence, orexin A | inhibition, % at 5 µM | 330,000 tested, 0.43% active | AID 434989;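 active = inhibition above its plate's threshold, mean inhibition of all tested compounds on the plate plus 3 SD, cut at about 37% in these data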;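 note: 0% = orexin A challenge wells and 100% = SB-334867-A antagonist wells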
# OX1R antag-2: antagonists of human orexin 1 receptor (OX1R); O43613; OX1R-expressing cells, FRET antagonist read-out; inhibition, % at 6.6 µM; 330,000 tested, 1.8% active; AID 485270; in the data active = inhibition mostly above about 38%, no sharp cut-off; inactive = mostly below about 40%;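 note: 0% = agonist challenge alone and 100% = reference antagonist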
# GalR3 conf: GalR3 (human) antagonism, confirmation. 1,600 tested, 59% active. AID 652245. shares compounds with GalR3 antagonist. HEK293 GalR3 CNG cAMP biosensor, membrane potential fluorescence; galR3 fused to GalR1 carboxy tail; challenged with forskolin and galanin at EC90. inhibition, % at 3 µM;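 active = inhibition above the primary screen's cutoff, the mean inhibition of all screened compounds plus 3 SD, cut at about 13% in these data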;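 note: 0% = forskolin plus galanin and 100% = forskolin alone with DMSO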
# HEK-CNG parental: parental cell agonism counter-screen for GalR3 antagonists. shares compounds with GalR3 antagonist. HEK293-CNG parental cells, cAMP membrane potential fluorescence; normalised: DMSO wells 0%, forskolin wells 100%. activation, % at 3 µM. 1,600 tested, 10% active. AID 652268; in the data active = activation above about 1.3%
# Active calls of the source: *; . = no result shown. The list is not random: actives were taken first. Their share in the collection is about 3.1%.
SMILES,GPR7 antagonist,CHO parental Ca,GalR3 antagonist,OX1R antag-1,OX1R antag-2,GalR3 conf,HEK-CNG parental
CCc1ccc(C(=O)NNC(=O)c2cc(S(=O)(=O)N(C)C)ccc2N2CCCC2)cc1,-4,-14,0,-33,0,.,.
C[C@@H]1CC=C[C@H]2[C@H]1C(=O)N(Cc1ccccc1)[C@H]2c1ccc2ccccc2c1,.,-28,.,-11,51,-5,1
COc1cc(/C=C2\C(=N)N3N=C(S(C)(=O)=O)SC3=NC2=O)ccc1OC(=O)c1ccco1,-1,-4,-8,-15,18,.,.
O=Nc1c(O)n(Cc2ccc(Cl)cc2)c2ccccc12,8,-21,-3,-18,7,.,.
COc1ccc(NC(=O)C(c2ccc(C)cc2)N(C)C(=O)c2ccc(=O)[nH]c2)cc1 (centres undefined),-5,2,13*,5,13,8,0
O=C(CCC(=O)c1cccs1)OCC(=O)c1ccc(Cl)s1,-4,-9,.,-1,22,1,0
O=C(N/N=C/c1ccccn1)NC12CC3CC(CC(C3)C1)C2,-4,-14,-8,-26,6,.,.
COCC(C)n1c(C)cc(C(=O)COC(=O)c2ccc3c(c2)NC(=O)CS3)c1C (centres undefined),-1,-8,17*,-14,16,10,0
O=C(c1ccc([N+](=O)[O-])s1)N1CCc2ccccc21,2,-1,-7,-5,7,.,.
CCSc1nnc(Cn2c(=O)sc3ccccc32)n1C,-1,-6,.,2,3,2,0
CCc1nnc(NC(=O)c2nc3nc(C)cc(C)n3n2)s1,-7,-9,13*,-2,5,0,0
CCC(C)Oc1ccc(/C=C/c2[nH]c(=O)[nH]c(=O)c2[N+](=O)[O-])cc1OC (centres undefined),-8,-23,-1,-38,29,.,.
OCc1cc(C(O)CNCCCCCCOCCCCc2ccccc2)ccc1O (centres undefined),4,1,19*,-17,18,32*,9.1*
COc1cccc2[nH]c3c(N4CCC(C)CC4)ncnc3c12,4,-20,86*,-22,7,96*,1
Cc1cc(=O)n2c(n1)NC(Nc1cccc(C)c1C)=NC2c1ccc(F)cc1 (centres undefined),-18,-15,-9,-19,0,.,.
CCn1nc(CC(=O)Nc2ccc(-n3cnnn3)c(OC)c2)c2ccccc2c1=O,-5,-26,17*,-30,15,17*,0
CCOC(=O)c1ccc(Oc2cn[nH]c2-c2ccc(O)cc2O)cc1,21,9,17*,7,-1,9,4.4*
COc1ccc(OC)c(C2C3=C(COC3=O)Nc3cc4c(cc32)OCO4)c1 (centres undefined),17,-18,28*,-11,1,23*,1.4*
COC(=O)c1sccc1NC(=O)Nc1ccc(C(C)=O)cc1,-3,.,-3,.,.,.,.
O=C(Nc1cccc(OC(F)(F)F)c1)c1ccc(-c2cccnc2)c2ccoc12,.,.,-2,.,.,.,.
COc1ccc(C(=O)NCCCN(C)CCCNC(=O)c2ccc(OC)cc2)cc1,-20,-8,-8,-12,3,.,.
Cc1ccc(S(=O)(=O)n2c3ccc(Cl)cc3c3nc(C)sc32)cc1,-9,.,.,.,.,2,0
NC(=O)c1ccsc1NC(=O)COC(=O)/C=C/c1ccc([N+](=O)[O-])cc1,3,-5,-2,-4,9,.,.
NC1=NC(=Nc2cccc(S(=O)(=O)N3CCOCC3)c2)c2ccccc21,-6,-2,-1,20,9,.,.
Cc1ccc(-n2ncc3c2CCCC3NC(=O)c2ccoc2)cc1C (centres undefined),-9,-12,-4,-27,46,.,.
SMILES,GPR7 antagonist,CHO parental Ca,GalR3 antagonist,OX1R antag-1,OX1R antag-2,GalR3 conf,HEK-CNG parental
C#Cc1ccc(NC(=O)C2(C)CCN2C(=O)Cc2ccc(C(C)C)cc2)cc1 (centres undefined),.,.,84*,.,.,92*,0
CCc1ccc(CNCc2ccc(OCC(O)CN(C)Cc3ccccc3)cc2)nc1 (centres undefined),-12,-23,56*,-30,9,14*,15*
COC(=O)c1c(NC(=O)c2nc3nc(C)cc(C(F)F)n3n2)sc2c1CCC2,-9,-14,-9,-9,5,.,.
O=C(OCN1C(=O)c2ccccc2C1=O)c1cc(S(=O)(=O)N2CCOCC2)ccc1F,.,.,13*,.,.,24*,0
Cc1occc1-c1nnc(SCCNCCO)o1,-1,-6,15*,0,19,5,0
COc1ccccc1-[n+]1c(C)cc(/C=C2\Sc3ccccc3N2C)cc1C,5,69*,44*,62*,39,107*,0
CC(C)CN(C(=O)COC(=O)CCN1C(=O)c2ccccc2C1=O)C1CCS(=O)(=O)C1 (centres undefined),-14,-14,-1,8,18,.,.
Cc1ccc(S(=O)(=O)N(C)/N=C/c2ccc(C(=O)O)cc2)cc1,-35,-4,0,-9,27,.,.
O=C(CN(Cc1ccc(Cl)cc1)S(=O)(=O)c1ccccc1)NCC1CCCO1 (centres undefined),-9,-16,-3,-18,12,.,.
CCOC(=O)Cc1csc(NC(=O)c2cc(=O)c3ccccc3o2)n1,-9,-3,92*,-2,34,90*,0
CCCc1nc(NCc2ccccc2)c(C#N)c2c1CCCC2,-5,-2,17*,-12,-2,4,1
COc1ccc(N[C@@H]2CCN3C(=O)c4ccccc4[C@@H]3C[C@H]2O)cc1,.,-23,-5,-9,7,.,.
O=C(CN1C(=O)CCC1=O)Nc1cccc2c1C(=O)NC2=O,-17,-1,21*,12,6,15*,0
COc1cc(OC)cc(C(=O)NNC(=O)CCC(=O)c2cc(C)sc2C)c1,.,-21,-5,-28,7,.,.
COC(=O)c1ccc(C(=O)N2CCCC(Nc3ccc(C(C)C)cc3)C2)cc1 (centres undefined),1,1,-8,-10,3,.,.
COc1cccc(SCc2noc(C(=O)NCCN(C)C)c2C(=O)NCCN(C)C)c1,.,-4,-1,-2,12,.,.
COc1ccc(OC)c(NC(=O)CN2CCC(NC(=O)c3ccccc3C)CC2)c1,-10,-12,-2,-10,16,.,.
O=C(Nc1ccncc1)c1cccc(S(=O)(=O)N2CCc3ccccc32)c1,.,59*,76*,48*,48*,46*,0
CN(Cc1ccc(OC(F)F)cc1)C(=O)c1cccc(S(=O)(=O)N2CCN(Cc3ccccc3)CC2)c1,.,.,22*,.,.,88*,-1
CC1=CC(C)(C)N2C(=O)C(=Nc3ccc(O)cc3)c3cccc1c32,2,-9,16*,-2,24,2,1
Cc1ccc(-c2sc(C(=O)NN)c(C)c2C#N)cc1,-18,-11,27*,-17,7,25*,0

# Screens from PubChem BioAssay.
